Test results: PMC7568475 (Nature metabolism, 2020)
Where no end group is shown, it is not given here.

Columns and labels:
[1] = tested on: human islets; assay: Steady state urea quantification by GC-MS, human islets; format: cell-based
[2] = tested on: human islets; assay: NO levels by flow cytometry; format: cell-based
Procedure, shortened: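 Islets were held 72 h in 33 mM versus 5.8 mM glucose. NO was read 24 h after cytokine treatment. For each replicate, 50 islets were dispersed in accutase at 37 °C, rinsed in PBS, and stained with DAF-FM 30 min at 37 °C. Mean FITC intensity by flow cytometry was normalized to PBS control set to 1.0.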

[3] = tested on: GLS; assay: GLS activity readout; format: cell-based; conditions: islets, readout of GLS activity, n=2 human donors
[4] = tested on: GK; conditions: cited from earlier work
[5] = tested on: human islets; assay: 15N2-arginine tracer study in human islets; format: cell-based; conditions: 15N2(guanidino)-L-arginine 72 h, cytokines 24 h, n=4 donors
Procedure, shortened: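 Human islets (150 in 2 ml) incubated 72 h with 15N2(guanidino)-L-arginine at 200 mg/L in RPMI with 5.5 mM glucose and 5% human A/B serum. Cytokine mix: TNF-α 10 ng/ml, IL-1β 10 ng/ml, IFNγ 100 ng/ml. Mass isotopomer distributions were corrected for natural abundance, normalized to tracer uptake, and expressed relative to PBS control set to 1.0.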

[6] = tested on: β-cells in human islet grafts; assay: β-cell death in human islet grafts; format: in vivo; conditions: donor islets pre-treated before transplantation; grafts excised day 2
Procedure, shortened: (§1)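 Donor islets were pre-treated overnight at 37 °C with vehicle (1% DMSO), 5 µM compound, or 5 µM plus 1 mM PAA. Medium was RPMI uptake medium with 11 mM glucose, 10% serum and 0.1% Tween 80 (pH 6.0). Islets were washed and held 24 h in fresh media. Male NOD-SCID mice (10–12 wk) received single i.p. STZ 200 mg/kg. 500 islets went under the kidney capsule 24–48 h after blood glucose ≥300 mg/dl.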

[7] = tested on: human islets; assay: Viability of human islets; format: cell-based
Procedure, shortened: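 Human islets were cultured in PIM(S) with 5% human A/B serum and infected for PC knockdown 24 h before treatment, 72 h in total. Medium carried 1 mM argininosuccinate; cytokines were TNF-α 10, IL-1β 10 and IFNγ 100 ng/ml. AnnexinV/7AAD flow cytometry was run 48 h after cytokines. Positive cells lay ≥2 s.d. outside unstained sample means.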

[8] = tested on: diabetic NOD-SCID mice; format: in vivo, mouse; conditions: 500 pre-treated human islets in diabetic NOD-SCID mice, up to 53 days
Procedure, shortened: as §1

[9] = target: T1, recombinant human glucokinase (GK, hexokinase IV) (human, UniProt P35557 1-465); assay: ITC
T1 sequence (looked up): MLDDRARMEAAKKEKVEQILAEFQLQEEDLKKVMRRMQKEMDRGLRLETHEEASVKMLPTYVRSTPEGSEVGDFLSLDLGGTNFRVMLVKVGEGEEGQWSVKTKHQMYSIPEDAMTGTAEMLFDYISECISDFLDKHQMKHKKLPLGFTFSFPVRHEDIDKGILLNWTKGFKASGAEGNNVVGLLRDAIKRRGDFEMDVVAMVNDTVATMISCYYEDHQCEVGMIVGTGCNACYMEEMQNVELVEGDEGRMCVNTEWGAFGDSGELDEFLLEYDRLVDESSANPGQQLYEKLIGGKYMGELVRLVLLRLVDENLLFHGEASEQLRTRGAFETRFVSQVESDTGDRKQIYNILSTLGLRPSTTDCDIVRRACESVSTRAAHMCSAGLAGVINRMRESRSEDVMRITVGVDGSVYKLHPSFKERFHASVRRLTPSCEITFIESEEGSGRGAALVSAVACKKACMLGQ

[10] = PC-depleted human islets, cytokines, AS 1 mM, n=4 experiments, 2 donors
[11] = human islets, inflammatory cytokines, AS 1 mM, n=3 donors

For OC[C@H]1OC(O)[C@H](O)[C@@H](O)[C@@H]1O (some centres unmarked) [glucose], the “urea levels, glucotoxicity” value ([1]; human islets, 33 mM glucose 72 h vs 5.8 mM glucose) was “reduces urea” and the “NO levels, glucotoxicity” value ([2]; 33 mM glucose 72 h vs 5.8 mM glucose) was “enhances NO levels”.

With O=C(Cc1ccccc1)Nc1nnc(CCSCCc2nnc(NC(=O)Cc3ccccc3)s2)s1 [BPTES, Bis-2-(5-phenylacetamido-1,3,4-thiadiazol-2-yl)ethyl sulfide] the “urea levels with BPTES” value ([1]; islets, n=2 human donors) was “does not affect islet urea levels” and the “glutamate/glutamine (glu/gln) ratio” value [3] was “reduce the ratio of glutamate/glutamine”.

For CS(=O)(=O)c1ccc([C@@H](CC2CCCC2)C(=O)Nc2nccs2)cc1 [RO0281675], the “effect on GK affinity for glucose, allosteric activation” value [4] is listed as “significantly augments the enzyme’s affinity for glucose”, the “15N2 enrichment in urea (M+2) / ureagenesis” value [5] is listed as “ureagenesis was not altered” and the “β-cell death in islet grafts” value [6] is listed as “ineffective”. The “viability / protection from cytokine-induced death” value ([7]; human islets, TNF-α, IL-1β and IFNγ 48 h, n=6 donors (Fig. 1c)) was “does not protect human islets from cytokine-induced death” and the “hyperglycemia reversal (blood glucose)” value [8] was “ineffective”.

For COC[C@H](C)Oc1cc(O[C@@H](C)Cc2ccccc2)cc(C(=O)Nc2ccc(C(=O)O)cn2)c1 [GKA50], the urea levels ([1]; human islets, inflammatory cytokines 24 h) was “These differences were further recapitulated with a second, structurally distinct allosteric GKA” and the NO levels ([2]; inflammatory cytokines 24 h, DAF-FM) was “These differences were further recapitulated with a second, structurally distinct allosteric GKA”.

In the case of NC(=NCCC[C@H](N)C(=O)O)N[C@@H](CC(=O)O)C(=O)O [AS, argininosuccinic acid], the “urea levels with argininosuccinate, PC knockdown” value [1, 10] is reported as “rescues urea levels”, the “urea levels, AS dose response” value ([1]; human islets, 10–200 µM AS) is reported as “had no effect on urea levels” and the “urea levels with argininosuccinate” value [1, 11] is reported as “sufficient to increase urea levels”. For the same molecule, the “viability with argininosuccinate, PC knockdown” value [7, 10] was “protects against inflammation toxicity” and the viability with argininosuccinate [7, 11] was “rescue the viability of human islets undergoing inflammation”.

With NLWAAQRYGRELRRMDDEFVDSFKK (staple (positions not given here); not fully specified) [BAD BH3 SAHBA SD (hydrocarbon stapled peptide modeled after the phospho-BAD BH3 helix)] the “stoichiometry N” value [9] was 1.
